Experimental data published in ChEMBL document CHEMBL4513216, “Probing the Open Global Health Chemical Diversity Library for Multistage-Active Starting Points for Next-Generation Antimalarials” (ACS Infect Dis, 2020).

Experiment: Toxicity liver stage against HepG2, at 10uM
Format: cell-based
Set-up: test concentration 10 uM, cell line HepG2-A16-CD81EGFP
Conditions: human, HepG2-A16-CD81EGFP cells; read-out: INHIBITION
Outline: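 Uninfected HepG2-A16-CD81EGFP cells, 3 × 10^3 per well, 1536-well, plated on prespotted compound at 10 μM final, parasite-free screening media added to match infected plates; puromycin 10 μM positive, DMSO 0.5% negative; run in parallel with 48 h PbLuc assay at 37 °C, 5% CO2; viability by CellTiter-Glo luminescence, normalized to controls.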

Compound	cytotoxicity at 10 µM
O=C(Nc1ccc2c(c1)C(=O)NC2=O)c1ccc(Cl)s1	-3.96%
COc1ccc2[nH]c3c(N(C)CC4OCCO4)ncnc3c2c1	36%
O=C(NCC(=O)N1CCc2ccccc2C1)c1cnccn1	-4.81%
CSc1ccccc1NC(=O)c1ccc(N2CCOCC2)nn1	0.951%
O=C(NCCS(=O)(=O)N1CCN(c2ncccn2)CC1)c1ccccc1	-3.28%
Cn1cccc1C(O)CNC(=O)c1ccc(C(F)(F)F)cc1 (centres undefined)	2.9%
CCS(=O)(=O)N1CCC2(CCCC(=O)N2C)CC1	0.817%
Cn1cc(CN2CCO[C@H]3CN(Cc4ccsc4)C[C@H]32)cn1	-147%
Cc1nocc1C(=O)N1CCCC2(CCN(c3ccsc3)C2=O)C1 (centres undefined)	-129%
CC1CCc2nc(O)c(C(=O)NCc3ccccc3F)cc2C1 (centres undefined)	4.47%
Cc1ccccc1-n1ccc2nc(N3CCCC3)ncc2c1=O	-5.1%
CC(=O)N1CCCC1c1nccnc1Nc1ncccn1 (centres undefined)	-1.2%
N#Cc1cnn(C(=O)CCCOc2ccccc2Cl)c1N	-1.34%
COc1ccccc1OCC(=O)n1ncc(C#N)c1N	-20%
CCS(=O)(=O)NCCNc1c(C#N)cnc2c(C)cc(F)cc12	-0.453%
O=C(c1cnc(-c2ccccc2)s1)N1CCOC2(CCCC2)C1	-1.52%
CCn1cnnc1CNS(=O)(=O)N1CCCC1c1ccco1 (centres undefined)	-141%
CCc1nnc(CN2CC(n3cccn3)C2)o1	-146%
OCCN1CCN(Cc2coc(-c3ccccc3Cl)n2)CC1	-7.57%
CS(=O)(=O)CCC(=O)Nc1ccsc1	-3.39%
CN1CCN(C(=O)C2(NC(N)=O)CCCCC2)Cc2ccccc21	-6.32%
COc1ccccc1-c1csc(-c2cccc(C(=O)O)c2)n1	12.3%
COc1ccc(-c2csc(-c3cccc(C(=O)O)c3)n2)cc1OC	3.31%

Compound	cytotoxicity at 10 µM
Clc1ccc2cccnc2c1CNC1CCc2ncnn2C1 (centres undefined)	-6.53%
CC1(C)COCCN1C(=O)Cc1cc(Cl)c2c(c1)OCCO2	1.54%
COC(=O)Cn1ccc(NS(=O)(=O)c2ccc3c(c2)CCC3)n1	10.6%
Cc1noc(CCNC(=O)NCc2ccc(N3CCCCC3)cc2)n1	9.47%
O=C(Cc1csc(-c2ccoc2)n1)NCCC(=O)N1CCCCC1	9.13%
N#Cc1csc(CNCCOc2ccccc2)c1	8.35%
COc1ccc(OC)c(CN(C(=O)c2ccc(C)[nH]c2=O)C2CC2)c1	-1.59%
O=C1CCN(C(=O)C2(c3ccc(F)cc3)CCOCC2)CCN1	-4.97%
O=C(NCCc1ccsc1)c1ccoc1	-3.3%
CCSCCC(C)N(C)C(=O)c1cc(C)on1 (centres undefined)	-7.32%
c1ncn(CCNC2CCCN(Cc3noc(C4CC4)n3)C2)n1 (centres undefined)	-2.77%
OC(CN1CCN(CC(F)F)CC1)c1ccc(Br)cc1 (centres undefined)	-9.88%
CC1CCCCN1Cc1nc(C2CC2)no1 (centres undefined)	4.48%
CN(Cc1ccccc1OC(F)(F)F)C(=O)C1CCCN(C(N)=O)C1 (centres undefined)	7.59%
COCCN(C)C(=O)Nc1ccc(C(=O)NCCC(=O)OC)cc1	7.2%
CC(C)(C)OC(=O)NCC1CCN(C(=O)c2ccccc2O)C1 (centres undefined)	-3.73%
CCN(CC(F)(F)F)C(=O)C1CCCN(Cc2cscn2)C1 (centres undefined)	-8.64%
Oc1ccc2oc3c(c2c1CN1CCOCC1)CCCC3	-0.499%
CNC(=O)c1cccc(NC(=O)NCc2ccccc2)c1C	-1.67%
O=C(NCC(O)COc1cccc(F)c1)C1(c2ccc(F)cc2)CC1 (centres undefined)	0.884%
Cc1nonc1NC(=O)C1SCCc2ccccc21 (centres undefined)	-3%
CCc1ccc(C2COCCN2C(=O)Nc2cc(C)on2)o1 (centres undefined)	-4.31%
O=C(Nc1nc(-c2ccccc2)ns1)N1CCC(CO)CC1	9.11%

Compound	cytotoxicity at 10 µM
Cc1nn(C)c(N(C)C)c1CNCc1ccc(Cn2cccn2)cc1	3.73%
CC(C)(O)CN1CCN(C(=O)c2ccn(-c3cccc(F)c3)n2)CC1	-3.53%
CCC(O)CN1CCN(C(=O)c2ccn(-c3cccc(F)c3)n2)CC1 (centres undefined)	-1.65%
O=S1(=O)CCCN1Cc1coc(-c2ccc(C(F)(F)F)cc2)n1	-2.04%
CN(CCn1nc2ccccn2c1=O)CC(=O)N(C)C1CCCCC1	-138%
O=c1oc(-c2ccc(F)cc2)nn1CCS(=O)(=O)c1ccccc1	-0.924%
CC(=O)Nc1nc(C(=O)NCCOc2ccccc2)cs1	6.11%
Cc1oc(-c2ccccc2)nc1C(=O)NC1=NCCS1	1.85%
CN1CCCN(CCCNC2CCc3cc4c(cc32)OCCO4)CC1 (centres undefined)	-3.68%
CCOc1ccccc1OCC(=O)NCc1ncc(C)c(OC)c1C	1.09%
COc1c(C)cnc(CNC(=O)CCOCc2ccccc2)c1C	-4.31%
COc1ccc2c(OCC(=O)NCC(F)(F)F)ccnc2c1	-3.88%
Cc1cc(N2CCCC(OC(=O)CCN3CCCC3=O)C2)nc(C)n1 (centres undefined)	2.58%
Cc1noc(C)c1CCC(=O)N(C)C(C)c1cccs1 (centres undefined)	7.93%
CCn1ccc2cc(NC(=O)CC3CCCO3)ccc21 (centres undefined)	2.5%
CCOCCN1CCN(CC(O)c2cc(Cl)ccc2Cl)CC1 (centres undefined)	0.858%
CN(c1ccc(CNc2ccc(Cl)cn2)cc1)S(C)(=O)=O	5.03%
Cc1ccc(C(=O)N2CC(C(N)=O)O[C@H](C)C2)c(F)c1 (some centres undefined)	-5.43%
COc1cc(Cl)c(NC(=O)NCCn2cccc2)cc1OC	-0.473%
O=C(CO)N1CCN(S(=O)(=O)CCCF)CC1	-0.655%
CNC(=O)c1ccc(N(C)C2CCC2)nn1	4.49%
CC(C)n1cnnc1CN(C)Cc1ccoc1	3.15%
NC(=O)CN1CCC(C(=O)NCc2ccc3nonc3c2)CC1	-0.969%

Compound	cytotoxicity at 10 µM
CSc1ncccc1C(=O)N1CCC2(CC1)c1nc[nH]c1CCN2C	52.6%
CO[C@H]1CNC[C@@H]1NC(=O)c1cc(C)nc2ccc(C)cc12	1.25%
COc1ncccc1C(=O)N1CCc2c(ncnc2N2CCOCC2)C1	-3.5%
Cc1nc(C)n(CCCNC(=O)C(C)n2ccnc2C(C)C)n1 (centres undefined)	-4.97%
CCc1ccc(CN2CCC(=O)N(CC3CC3)C(C(C)C)C2)nc1 (centres undefined)	2.08%
O=C(Cn1ccc2ncccc2c1=O)N1CCCCC1	-7%
CCOC(=O)N1CCN(C(=O)Cn2ccc3ncccc3c2=O)CC1	-4.99%
CCc1nnc(N2C[C@@H](CN(C)CCO)[C@@H](CO)C2)s1	-5.61%
O=C(CCc1nc(Cl)n[nH]1)N1CCC2(CCCNC2=O)C1 (centres undefined)	-6.37%
COc1ccc(-n2ccnc2-c2cnc(C(C)C)nc2)cc1C(=O)O	-2.42%
Cn1cnnc1CC1CCN(Cc2c(Cl)cncc2Cl)CC1	-9.42%
CN(C)C(=O)N1CCCn2nc(CNC(=O)CCc3cccs3)cc2C1	-5.04%
CC(C)c1cncnc1-c1cc(F)cc2c1OC(CN)C2 (centres undefined)	-4.02%
CC(C)C1CN(Cc2cnc(N(C)C)nc2)CCCN1CC1CC1 (centres undefined)	-6%
CN(C)c1ccc(-c2cccc(-c3ccn(CCCO)n3)c2)nn1	-3.06%
Cc1cccc(C2CCCN(C(=O)CN3C(=O)CCNC3=O)C2)c1 (centres undefined)	-2.56%
COC[C@H](C)Nc1cc(C)c2ccc(SC)cc2n1	0.466%
O=C(CCn1ccc2ncccc2c1=O)N1CCCC1	-1.93%
CC(C)NS(=O)(=O)c1cc(C(=O)O)cc(-c2ccccc2F)c1	-7.56%
Cc1ccc(C)c(S(=O)(=O)N2CCN(C)C3(CCC(=O)N(C)CC3)C2)c1 (centres undefined)	7.01%
FC(F)C(F)(F)COCc1ncnn1-c1ccc2c(c1)OCO2	-2.82%
Cn1cc(C(=O)N2CCCCC2CCc2ccc(O)cc2)cn1 (centres undefined)	-2.3%
CC(C)c1noc(-c2ccc(NCC3CCCOC3)nc2)n1 (centres undefined)	-2.26%

Compound	cytotoxicity at 10 µM
CCc1nc(C)cc(NC(C)C(=O)Nc2cc(F)ccc2C)n1 (centres undefined)	-4.44%
O=c1[nH]ccn1CCCN1CC=C(c2cnn(-c3ccccc3)c2)CC1	7.95%
CCc1ncc(C(=O)N(C)C2Cc3ccccc3C2)cn1	-1.05%
COc1cc(-c2nc3c([nH]2)CCCNC3=O)ccc1OC(C)C	13.3%
COc1ccccc1Oc1ncccc1CNC(=O)[C@@H](N)[C@@H](C)O	-6.29%
COCCc1noc(-c2ccc(-c3ccc(N)nc3)nc2)n1	2.5%
CCC[C@@H]1CN(Cc2cnc3c(S(C)(=O)=O)cnn3c2)C[C@H]1N(C)C	-2.12%
CCN1CCc2[nH]cnc2C12CCN(c1ccc(Cl)c(C(=O)O)n1)CC2	2.74%
CC(C1CCN(Cc2cccc(OC(F)F)c2)CC1)N1CCOCC1 (centres undefined)	-9.2%
COc1ccc(-c2nc3c([nH]2)CCCNC3=O)cc1OC	26.6%
O=C(Cn1nc2ccccc2n1)N1CCCC(O)(CO)C1 (centres undefined)	-6.66%
CN(CCN1CCCCC1)C(=O)c1cc(CN2CCOCC2)on1	-22.7%
CNc1cc2c(nn1)CCN(C(=O)c1ccc3c(c1)OCO3)C2	6.85%
CC(NC(=O)NCCS(C)(=O)=O)c1ccc2c(c1)CCC(=O)N2 (centres undefined)	1.39%
Cc1oc(-c2ccco2)nc1CN1CCCC(Cn2cncn2)C1 (centres undefined)	-23.5%
O=C(NCCc1ccccc1F)NCC(O)c1cccc(F)c1 (centres undefined)	-6.23%
Cc1nc(CN2CCN(C(=O)c3sccc3C)CC2)cs1	0.96%
O=C(NCC(c1ccccc1)N1CCOCC1)Nc1cn[nH]c1 (centres undefined)	-15.8%
COc1ccc(Cl)cc1CS(=O)(=O)CC(=O)N(C)Cc1ccccc1F	2.53%
CC(C)OCc1nn(CC2CC2)c2c1CN(Cc1ccco1)CC2	-15.4%
CNC(=O)CN1CC[C@H]2CN(C(=O)c3ccc(C)cc3)C[C@H]2C1	-4.06%
COCCN1C(=O)[C@@H]2CC[C@H]1CN(C(=O)Cc1c(F)cccc1Cl)C2	-1.02%
